# Reference: PubChem BioAssay
# Active and inactive are the calls of the source.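 How the source made its calls, unless noted: active means NADPH fluorescence slope more negative than the mean of all samples by about 3 SD, 99.7% confidence; inactive means the rest.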
# Assays:
# [1] = inhibitors of TNFa-induced NFkB p65 translocation, primary screen, imaging, HUVEC, MLSMR starter and 10KST1 sets (AID 438;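 active means inhibition above 20% together with a positive visual image hit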;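 further: compound added about 3h40 before a 20 min TNFalpha stimulation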;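 on inhibition: signal is the nuclear over cytoplasmic p65 intensity ratio per well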); settings: HUVEC TNFa-induced p65 nuclear translocation; cell count: measured here: nuclei count (cytotoxicity indicator), at 2.08 µM; inhibition: at 2 µM, stronger effect = higher value, 0% TNFa-plus-vehicle, 100% no-TNFa wells
# [2] = inhibitors of E-selectin induction by TNFa, primary screen, imaging, HUVEC, immunofluorescence, MLSMR starter and 10KST1 sets (AID 487;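 active means visually confirmed hit in the image check and inhibition above 20%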;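 on inhibition: signal is fraction of cell area covered by stained E-selectin grains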;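 on nuclei count: 100% = median nuclei count of all wells on the same plate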); settings: HUVEC TNFalpha-induced E-selectin immunofluorescence imaging, at 2 µM; inhibition: stronger effect = higher value; nuclei count: measured here: cell number, toxicity
# [3] = DUSP6 inhibitors restoring Erk phosphorylation by chemical complementation, primary imaging in DUSP6-transfected HeLa (AID 609;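 active means compounds giving at least 50% inhibition in the cell-based MKP-3 phosphatase rescue imaging test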;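 on inhibition: phospho-Erk level distribution per well compared with pooled transfected vehicle control wells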); settings: HeLa MKP-3 transfected, phospho-Erk imaging KS statistic, at 10 µM, cells stimulated with TPA for 15 min
# [4] = target: Dual specificity protein phosphatase 6 (Homo sapiens) (UniProt Q16828); assay: as above; settings: HeLa MKP-3 transfected, phospho-Erk imaging KS statistic; at 10 µM; stronger effect = higher value; cells stimulated with TPA for 15 min
# Sequence of Dual specificity protein phosphatase 6 (Homo sapiens) (Q16828 whole entry, looked up): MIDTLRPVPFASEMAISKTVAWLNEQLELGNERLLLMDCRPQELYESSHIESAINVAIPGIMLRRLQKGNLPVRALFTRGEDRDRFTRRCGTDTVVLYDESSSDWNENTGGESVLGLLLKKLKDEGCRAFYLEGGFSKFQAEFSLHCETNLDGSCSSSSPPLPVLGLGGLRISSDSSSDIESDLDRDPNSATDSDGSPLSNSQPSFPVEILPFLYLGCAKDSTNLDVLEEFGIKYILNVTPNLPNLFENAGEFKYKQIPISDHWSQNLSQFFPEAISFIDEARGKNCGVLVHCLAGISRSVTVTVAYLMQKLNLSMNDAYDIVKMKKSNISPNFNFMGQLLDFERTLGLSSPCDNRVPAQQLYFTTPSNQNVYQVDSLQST
# [5] = target: Voltage-gated potassium channel subunit beta-2 (Rattus norvegicus) (UniProt P62483); assay: KvBeta enzyme negative modulators, primary screen, biochemical, NADPH fluorescence (AID 622;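 active means fluorescence slope higher than the sample average by over 3 SD, cut at about -0.22 in these data, passing the limit was not always enough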;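 further: slope of raw intensity against log time taken from 70 to 1610 s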); settings: recombinant KvBeta, 4-cyanobenzaldehyde reduction, at 10 µM, stronger effect = higher value
# Sequence of Voltage-gated potassium channel subunit beta-2 (Rattus norvegicus) (P62483 whole entry, looked up): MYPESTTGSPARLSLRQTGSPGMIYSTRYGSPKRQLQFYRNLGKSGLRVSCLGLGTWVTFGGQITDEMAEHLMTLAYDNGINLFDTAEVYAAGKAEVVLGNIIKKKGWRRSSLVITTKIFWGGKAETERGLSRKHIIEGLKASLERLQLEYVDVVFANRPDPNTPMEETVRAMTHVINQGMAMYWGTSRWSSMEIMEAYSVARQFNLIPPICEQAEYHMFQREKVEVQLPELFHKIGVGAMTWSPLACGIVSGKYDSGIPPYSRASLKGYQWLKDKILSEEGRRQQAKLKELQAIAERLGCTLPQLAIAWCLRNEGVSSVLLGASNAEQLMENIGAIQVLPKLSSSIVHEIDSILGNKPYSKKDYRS
# [6] = target: Voltage-gated potassium channel subunit beta-2 (Rattus norvegicus) (UniProt P62483); assay: KvBeta positive modulators, primary screen, biochemical, NADPH fluorescence (AID 623); settings: Recombinant KvBeta, NADPH fluorescence decrease slope, 10 min; at 10 µM; stronger effect = lower value;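 further: fluorescence intensity change per second fitted from 20 to 320 s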
# [7] = target: Alpha-2C adrenergic receptor (Homo sapiens) (UniProt P18825); assay: modulators of alpha2C/GIRK thallium flux, primary screen, cell-based, HEK293 alpha2C/GIRK1/2 (AID 624;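 active means fluorescence slope after compound addition differing from the mean of all screened samples at 99.7% confidence, in either direction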;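 further: slope of fluorescence ratio to pre-addition baseline per second over 15 to 24 s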); settings: thallium flux BTC fluorescence, at 10 µM, actives lie on both sides
# Sequence of Alpha-2C adrenergic receptor (Homo sapiens) (P18825 whole entry, looked up): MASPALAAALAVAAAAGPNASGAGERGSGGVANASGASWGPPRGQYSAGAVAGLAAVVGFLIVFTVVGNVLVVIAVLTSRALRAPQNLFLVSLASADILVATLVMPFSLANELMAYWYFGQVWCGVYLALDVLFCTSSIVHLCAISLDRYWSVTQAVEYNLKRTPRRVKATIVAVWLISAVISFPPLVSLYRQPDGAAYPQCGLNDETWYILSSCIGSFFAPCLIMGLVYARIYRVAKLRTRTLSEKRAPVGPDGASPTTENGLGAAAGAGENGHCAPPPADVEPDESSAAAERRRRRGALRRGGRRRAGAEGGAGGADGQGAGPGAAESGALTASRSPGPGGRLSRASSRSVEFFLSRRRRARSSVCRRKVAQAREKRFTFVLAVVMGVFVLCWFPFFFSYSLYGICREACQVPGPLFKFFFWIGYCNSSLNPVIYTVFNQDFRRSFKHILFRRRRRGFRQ
# [8] = inhibitors of larval lipid processing in zebrafish, primary screen, whole organism, PED6 fluorescence, gall bladder and intestine (AID 686;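 active means a full or partial loss of lipid-probe fluorescence in the fish gall bladder, intestine or both, judged by eye; inactive means no fluorescence loss, or compound toxic to the fish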;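 further: larvae 5 to 7 days old with five fish per well; signal comes from phospholipase A2 cleavage of quenched PED6 carried via bile; overnight exposure to compound and PED6 before scoring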); settings: Zebrafish larvae PED6 lipid processing, fluorescence scoring; screened at 20 µM (by protocol)
# How it was run: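 System: live zebrafish larvae aged 5-7 days, whole organism; measure: graded gall bladder and intestinal fluorescence inhibition per well; incubation: overnight exposure; reagent: ingested quenched lipid PED6 at 100 nM; signal: By-eye fluorescence microscopy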
# [9] = inhibitors of Chlamydomonas gravitaxis, primary screen, whole organism, Chlamydomonas reinhardtii, WT vs cilia-less mutant, absorbance, 96-well (AID 463189;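 active means inhibition at or above 50% relative to wild type and mutant plate controls; inactive means inhibition below 50%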;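 further: 0% = wild type cc124 cells in DMSO and 100% = ciliumless bld1 mutant cells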); settings: OD600 absorbance, 2 days, at 10 µM, stronger effect = higher value
# [10] = measured here: cell density z-score
# [11] = measured here: nuclear c-Myc green intensity z-score
# [12] = measured here: nuclear pErk red intensity z-score, stronger effect = higher value
Structure (SMILES),cell count [1],inhibition [1],inhibition [2],nuclei count [2] [%],"z-score [3, 10]","z-score [3, 11]","z-score [3, 12]",inhibition [4],fluorescence slope [5],NADPH fluorescence slope [6],slope [7],outcome [8],inhibition [9]
O=C(O)CC(NC(=O)COc1ccc(Cl)cc1Cl)C(=O)O (stereo not drawn),629,-19.5% (inactive),-11.7% (inactive),197,0.18,0.773,0.0309,-9.66% (inactive),-0.404 (inactive),-7.4e-05 (inactive),0.00527 (inactive),inactive,0.167% (inactive)
COc1ccc(-c2oc3ncn4nc(COc5ccccc5)nc4c3c2-c2ccc(OC)cc2)cc1,621,-7.9% (inactive),-75% (inactive),194,-0.444,-0.952,-0.924,-15% (inactive),-0.327 (inactive),-1.2e-05 (inactive),0.0133 (inactive),inactive,-3.79% (inactive)
CC(C)OC(=O)C(C#N)c1nc2ccccc2nc1N1CCCC1 (stereo not drawn),485,-22.5% (inactive),-48.2% (inactive),129,2.22,-1.34,-1.3,22.7% (inactive),-0.543 (inactive),-1.4e-05 (inactive),0.00397 (inactive),inactive,5.71% (inactive)
CCc1c(C)c(C#N)c2nc3ccccc3n2c1-n1nc(C)cc1C,609,-2.3% (inactive),-51.2% (inactive),140,-0.4,1.4,-0.335,7.93% (inactive),-0.352 (inactive),-7.9e-05 (inactive),0.00552 (inactive),inactive,-13.6% (inactive)
COC(=O)c1sc(NC(C)=O)c(C(=O)OC)c1C,633,-13.3% (inactive),4.8% (inactive),154,1.36,-0.117,-1.37,6.04% (inactive),-0.516 (inactive),-9.3e-05 (inactive),0.00594 (inactive),inactive,-1.51% (inactive)
COc1ccc(CNC(=O)c2c(C)cc(=O)oc2C)cc1OC,446,1.8% (inactive),-121% (inactive),167,0.057,0.328,1.22,-1.12% (inactive),-0.427 (inactive),-4.8e-05 (inactive),0.00518 (inactive),inactive,-7.01% (inactive)
Cc1noc(NS(=O)(=O)c2ccc(NC(=O)COc3ccccc3)cc2)c1C,641,-10.1% (inactive),29.8% (inactive),182,-0.876,0.527,-0.0095,-11.5% (inactive),-0.376 (inactive),-3.7e-05 (inactive),0.00522 (inactive),inactive,4.64% (inactive)
O=C(O)CCCC(=O)Nc1ccn(-c2ccccc2)n1,639,3.1% (inactive),-63.9% (inactive),142,2.2,-2.05,0.525,20.3% (inactive),-0.486 (inactive),-2.7e-05 (inactive),0.00622 (inactive),inactive,11.2% (inactive)
COc1cccc(NC(=O)CSC2=C(C#N)C(c3ccco3)C3=C(CCCC3=O)N2)c1 (stereo not drawn),474,-0.1% (inactive),-19.9% (inactive),101,0.0221,-0.732,2.07,-3.98% (inactive),-0.506 (inactive),-6.2e-05 (inactive),0.00557 (inactive),inactive,2.98% (inactive)
CC1(C(=O)O)CCC(C(=O)NC2CCCCCC2)C1(C)C (stereo not drawn),542,-9.8% (inactive),-131% (inactive),196,1.72,-0.55,-1.37,28.6% (inactive),-0.513 (inactive),-0.000107 (inactive),0.00621 (inactive),inactive,28.8% (inactive)
COc1ccc2[nH]c(C)c(C(=O)CN3CC(C)OC(C)C3)c2c1 (stereo not drawn),551,-0.3% (inactive),-1% (inactive),143,-0.788,1.62,-0.00446,3.5% (inactive),-0.194 (inactive),2.2e-05 (inactive),0.00534 (inactive),inactive,7.59% (inactive)
COc1ccc(-c2cc(-c3ccccc3)n3ncnc3n2)cc1,451,3.2% (inactive),-35.1% (inactive),162,1.29,1.44,-0.816,-1.12% (inactive),-0.00896 (inactive),-5.1e-07 (inactive),0.00473 (inactive),inactive,-19.8% (inactive)
COC(=O)c1[nH]c2cc(OC)ccc2c1NC(=O)CN1CCC(C(N)=O)CC1,363,2.6% (inactive),14.4% (inactive),134,0.612,-0.732,-0.532,9.42% (inactive),-0.434 (inactive),-0.000147 (inactive),0.00651 (inactive),inactive,25.6% (inactive)
O=c1[nH]c(CN2CCCCC2)nc2c1C1(CCCC1)Cc1ccccc1-2,414,-0.5% (inactive),-29.1% (inactive),101,0.73,-0.701,-0.0539,-1.12% (inactive),-0.233 (inactive),-8.8e-06 (inactive),0.00603 (inactive),inactive,-2.89% (inactive)
COc1cccc(-c2nnc3sc(-c4ccc(Cl)cc4)nn23)c1,588,3.2% (inactive),19.9% (inactive),102,0.426,-0.269,0.00297,-4.27% (inactive),-0.385 (inactive),-1.5e-05 (inactive),0.00661 (inactive),inactive,5.02% (inactive)
O=S(=O)(O)c1nc2ccccc2n1Cc1ccc(Cl)cc1Cl,405,-4.7% (inactive),-102% (inactive),149,-0.945,0.195,-1.66,20.8% (inactive),-0.337 (inactive),-1.5e-05 (inactive),0.00557 (inactive),inactive,27.2% (inactive)
COc1ccc(-c2nc3n(c2Br)CCC3)cc1,587,-14.6% (inactive),-22.2% (inactive),162,1.1,0.741,-1.03,39% (inactive),-0.503 (inactive),-2.6e-05 (inactive),0.00527 (inactive),inactive,49.9% (inactive)
Cc1c(NS(=O)(=O)c2cccc3nsnc23)c(=O)n(-c2ccccc2)n1C,549,-1.1% (inactive),-51.8% (inactive),154,0.537,0.599,-0.221,-6.06% (inactive),-0.499 (inactive),-3.8e-05 (inactive),0.00709 (inactive),inactive,-6.26% (inactive)
Cc1cccc2c1NC(C)CC2C (stereo not drawn),424,-23.2% (inactive),-291% (inactive),187,1.31,-0.632,-0.589,7.7% (inactive),-0.292 (inactive),-6.6e-06 (inactive),0.00419 (inactive),active; weak signal in gallbladder and intestine,5.59% (inactive)
COC(=O)c1n[nH]c2ccccc12,323,0.5% (inactive),-157% (inactive),119,-0.132,0.244,-1.14,-0.624% (inactive),-0.287 (inactive),-1.1e-05 (inactive),0.00523 (inactive),inactive,17.4% (inactive)
CCOc1cccc(-c2nnc3sc(-c4ccco4)nn23)c1,668,-1.9% (inactive),-152% (inactive),182,0.882,2.36,-0.0575,-13.3% (inactive),-0.428 (inactive),-0.000142 (inactive),0.00609 (inactive),inactive,18.3% (inactive)
Cc1cccc(C)c1OCC(O)CNS(=O)(=O)c1ccccc1C(=O)N1CCCCC1 (stereo not drawn),512,5.4% (inactive),-148% (inactive),171,-0.797,2.33,0.877,-3.95% (inactive),-0.36 (inactive),-7e-05 (inactive),0.00455 (inactive),inactive,-6.87% (inactive)
COc1ccc2[nH]c(C)c(C(=O)CN3CCN(C(=O)c4ccco4)CC3)c2c1,567,-7.1% (inactive),-4.8% (inactive),165,-1.11,-0.714,0.0705,-7.01% (inactive),-0.311 (inactive),-8.4e-06 (inactive),0.00523 (inactive),inactive,-1.6% (inactive)
COc1cccc(C2=CC(c3ccccc3)n3nnnc3N2)c1 (stereo not drawn),586,22.3% (inactive),-12.1% (inactive),120,0.0896,0.142,-0.691,-7.01% (inactive),-0.275 (inactive),1.9e-05 (inactive),0.00526 (inactive),inactive,22.4% (inactive)
COc1cc(-n2c3nc4ccccc4nc3c3c(=O)n(Cc4ccco4)cnc32)cc(OC)c1OC,308,-15.2% (inactive),-111% (inactive),168,-1.73,0.447,0.876,-3.5% (inactive),-0.417 (inactive),-0.000139 (inactive),0.00442 (inactive),inactive,3.2% (inactive)
Cc1nn(-c2ccccc2)c2c1C(c1ccc(F)cc1F)C(C#N)=C(N)O2 (stereo not drawn),611,-19.6% (inactive),17.2% (inactive),184,0.29,-0.619,0.392,19.1% (inactive),-0.41 (inactive),-2.3e-05 (inactive),0.00636 (inactive),inactive,18.8% (inactive)
